Reference: ChEMBL document CHEMBL2311257, “Synthesis and antioxidant activity of thymol and carvacrol based Schiff bases” (Bioorg Med Chem Lett, 2013)
≈ marks a conversion by molar mass, not a printed value. Values belong to the molecule of their own block, whether it stands above or below them. Calls of active or inactive are those of the source. The calls are words filed in the database; no cut-off is given here.

How the values were obtained:
Format in all cases: functional
[1] = tested on: Radical scavenging activity; experiment: Antioxidant activity assessed as DPPH radical scavenging activity in chloroform solution at 10 ug/mL
[2] = tested on: Radical scavenging activity; experiment: Antioxidant activity assessed as DPPH radical scavenging activity in ethanol solution
How it was run: (§1)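 Compound dissolved in ethanol, then ethanolic DPPH added. Incubated 30 min in the dark. DPPH decrease read as absorbance at 517 nm against an ethanol blank, with ascorbic acid as reference. % activity = [(A0 − Ai)/A0] × 100, where A0 is absorbance without compound and Ai with compound. IC50 taken from activity across concentrations.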

[3] = tested on: Radical scavenging activity; experiment: Antioxidant activity assessed as DPPH radical scavenging activity in ethanol solution at 50 ug/mL; how it was run: as §1
[4] = tested on: Radical scavenging activity; experiment: Antioxidant activity assessed as DPPH radical scavenging activity in chloroform solution at 100 ug/mL
[5] = tested on: Radical scavenging activity; experiment: Antioxidant activity assessed as DPPH radical scavenging activity in ethanol solution at 100 ug/mL; how it was run: as §1
[6] = Antioxidant activity assessed as ABTS radical scavenging activity at 5 ug/mL
How it was run: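 ABTS radical cation solution diluted in ethanol to an absorbance of 0.7–0.9 at 734 nm, 30 °C. Equal volume added to ethanolic compound solution (5 µg/mL). Absorbance read after 1 min and converted to percent inhibition.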

[7] = tested on: Radical scavenging activity; experiment: Antioxidant activity assessed as DPPH radical scavenging activity in chloroform solution
[8] = tested on: Radical scavenging activity; experiment: Antioxidant activity assessed as DPPH radical scavenging activity in chloroform solution at 5 ug/mL
[9] = tested on: Radical scavenging activity; experiment: Antioxidant activity assessed as DPPH radical scavenging activity in ethanol solution at 10 ug/mL; how it was run: as §1
[10] = tested on: Radical scavenging activity; experiment: Antioxidant activity assessed as DPPH radical scavenging activity in ethanol solution at 25 ug/mL; how it was run: as §1
[11] = tested on: Radical scavenging activity; experiment: Antioxidant activity assessed as DPPH radical scavenging activity in ethanol solution at 5 ug/mL; how it was run: as §1
[12] = tested on: Radical scavenging activity; experiment: Antioxidant activity assessed as DPPH radical scavenging activity in chloroform solution at 50 ug/mL
[13] = tested on: Radical scavenging activity; experiment: Antioxidant activity assessed as DPPH radical scavenging activity in chloroform solution at 25 ug/mL

IC50 [2]: 26.71 µg/mL (≈ 85.2 µM)
IC50 [7]: 25.47 µg/mL (≈ 81.3 µM)
SMILES: COc1cc(/C=N/c2cc(C(C)C)c(O)cc2C)cc(OC)c1
Activity [1]: 37%
Activity [3]: 71.5%
Activity [4]: 89.1%
Activity [5]: 78.4%
Activity [6]: Active
Activity [8]: 21.8%
Activity [9]: 40.4%
Activity [10]: 62.9%
Activity [11]: 24.5%
Activity [12]: 84.2%
Activity [13]: 59.5%

IC50 [2]: 7.85 µg/mL (≈ 18.4 µM)
IC50 [7]: 12.6 µg/mL (≈ 29.5 µM)
SMILES: Cc1cc(/N=C/c2cc(Br)c(O)c(Br)c2)c(C(C)C)cc1O
Activity [1]: 45.4%
Activity [3]: 88.2%
Activity [4]: 91.3%
Activity [5]: 95.2%
Activity [6]: Active
Activity [8]: 31.7%
Activity [9]: 47.6%
Activity [10]: 74.6%
Activity [11]: 33.3%
Activity [12]: 85.8%
Activity [13]: 69%

IC50 [2]: 8.33 µg/mL (≈ 19.5 µM)
IC50 [7]: 17.98 µg/mL (≈ 42.1 µM)
SMILES: Cc1cc(O)c(C(C)C)cc1/N=C/c1cc(Br)c(O)c(Br)c1
Activity [1]: 46.1%
Activity [3]: 92.3%
Activity [4]: 90.1%
Activity [5]: 95.2%
Activity [6]: Active
Activity [8]: 25.2%
Activity [9]: 51.8%
Activity [10]: 78.7%
Activity [11]: 24.1%
Activity [12]: 77.4%
Activity [13]: 69.2%
